# KCNQ1 act: potentiators or activators of human KCNQ1 potassium channel; P51787; CHO-K1 KCNQ1, thallium flux FluxOR fluorescence; stronger effect = higher value; B-score at 10 µM; 310,000 tested, 0.35% active; AID 2648;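 active means fluorescence ratio B-score, a plate-corrected score, at least three library SD, with initial intensity B-score within 5 SD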
# Target sequence (P51787 whole entry, looked up): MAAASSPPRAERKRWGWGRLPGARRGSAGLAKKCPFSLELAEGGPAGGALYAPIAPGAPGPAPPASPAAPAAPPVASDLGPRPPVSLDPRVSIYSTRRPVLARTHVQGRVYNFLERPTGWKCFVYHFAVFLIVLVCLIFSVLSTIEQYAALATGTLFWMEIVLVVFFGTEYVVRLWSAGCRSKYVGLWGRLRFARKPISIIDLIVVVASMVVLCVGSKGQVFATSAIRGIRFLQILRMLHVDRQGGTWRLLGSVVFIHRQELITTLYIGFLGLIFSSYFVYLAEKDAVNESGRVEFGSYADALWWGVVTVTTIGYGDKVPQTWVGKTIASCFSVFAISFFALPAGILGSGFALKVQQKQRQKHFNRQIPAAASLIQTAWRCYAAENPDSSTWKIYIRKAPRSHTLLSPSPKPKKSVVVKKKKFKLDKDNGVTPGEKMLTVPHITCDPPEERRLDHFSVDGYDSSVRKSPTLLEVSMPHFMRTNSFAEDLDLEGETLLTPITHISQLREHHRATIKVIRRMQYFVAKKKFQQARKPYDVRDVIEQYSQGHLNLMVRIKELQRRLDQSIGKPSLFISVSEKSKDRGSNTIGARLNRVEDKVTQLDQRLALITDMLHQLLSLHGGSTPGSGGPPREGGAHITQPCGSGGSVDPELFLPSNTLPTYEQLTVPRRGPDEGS
#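 Schedule – 37 °C overnight plating, 90-min dark dye load, 20-min compound pretreatment · System – stable KCNQ1 CHO-K1 line · Probe or stimulus – thallium- and potassium-containing depolarizing buffer · Measured by – kinetic FluxOR fluorescence, 10 s baseline plus 110 s post-stimulus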
# KCNK3 inh: human KCNK3 channel inhibition, primary screen. O14649. CHO-KCNK3 thallium flux, FluxOR fluorescence; stronger effect = lower value. B-score at 10 µM. 340,000 tested, 0.84% active. AID 602410;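 active means B-score under library mean minus 4 SD, starting fluorescence ratio at most library mean plus 5 SD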;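 further: more negative B-score means stronger inhibition of thallium flux through KCNK3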
# KCNK9 block: blocks the human KCNK9 two-pore domain potassium channel; Q9NPC2; HEK293 KCNK9, FluxOR thallium flux fluorescence; stronger effect = lower value; B-score at 10 µM; 310,000 tested, 1.2% active; AID 488922;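 active means ratio B-score over 3 SD below the library mean, with starting fluorescence within 5 SD of its mean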;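 further: negative B-score means less thallium flux so channel inhibition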
# hERG rescue: compounds protecting human hERG from proarrhythmic drug block | Q12809 | activation (rescue from dofetilide block), less the hit threshold, % at 10 µM | 310,000 tested, 0.51% active | CHO-hERG, FluxOR thallium flux, dofetilide IC70 present;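 active means activation above the mean of controls blocked by dofetilide plus 5 SD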;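 further: thallium influx through hERG after potassium depolarization seen as dye fluorescence rise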
# Kir21 block: blocks the mouse Kir2.1 inward-rectifier potassium channel; 310,000 tested, 0.85% active; B-score at 10 µM; P35561; HEK293-Kir2.1, FluxOR thallium flux fluorescence; stronger effect = lower value;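 active means fluorescence ratio B-score at or below minus 3 SD of library scores, with starting-brightness B-score within 2 SD, cut at about -4.2 in these data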;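 further: channel flux triggered by added potassium and thallium sulfate stimulus; B-score of peak minus minimum fluorescence over baseline after thallium stimulus; more negative B-score means stronger Kir2.1 block with less thallium influx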
# KCNQ1 inh: blocks the human KCNQ1 potassium channel; AID 2642; B-score at 10 µM; CHO-K1 KCNQ1, FluxOR thallium flux fluorescence; stronger effect = higher value; P51787; 310,000 tested, 1.3% active;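 active means compounds whose thallium flux B-score, printed positive for inhibition, exceeds three library SD while starting fluorescence stays within three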;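 further: channel opened by potassium depolarization with thallium stimulus after 20 min compound exposure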
# KCNK3 inh conf: confirmation of human KCNK3 two-pore domain potassium channel inhibitors; shares compounds with KCNK3 inh; CHO-KCNK3 thallium flux, FluxOR fluorescence; 0% buffer, 100% carvedilol maximal block; 2,400 tested, 99% active; AID 651638; ratio percent of control, % at 10 µM;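 active means ratio percent of control, averaged over triplicates, above buffer control mean plus 5 SD, cut at about 64% in these data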;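 further: ratio is the fluorescence rise from min to max over baseline after thallium stimulus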
# KCNK3 noninduced: counter-screen for KCNK3 inhibitors: effect in non-induced cells. shares compounds with KCNK3 inh. non-induced KCNK3 parental cells, FluxOR thallium flux; stronger effect = lower value. thallium flux ratio (lower = more inhibition) at 10 µM. 2,400 tested, 40% active. AID 651747;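 active means thallium flux ratio, averaged over three wells, more than 5 SD below the buffer control mean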;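 further: host cells are CHO cells without KCNK3 induction; ratio is peak minus trough fluorescence over baseline then normalized to buffer controls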
# Active calls of the source: *; i = inactive; · = not tested or not shown. Compounds with a hit are over-represented: about 3.7% of the library has one in this group of screens.
SMILES,KCNQ1 act,KCNK3 inh,KCNK9 block,hERG rescue,Kir21 block,KCNQ1 inh,KCNK3 inh conf,KCNK3 noninduced
CCOc1cc(NC(=O)C2CC2)c(OCC)cc1NC(=O)c1ccccc1OCC,i,-8.7*,i,-16,1.1,i,102*,i
COc1ccccc1NC(=O)C(C)OC(=O)CCCc1c[nH]c2ccccc12 (stereo not given),i,-10*,-7.2*,-14,-0.39,i,104*,i
CCOC(=O)Nc1cccc(NC(=O)c2ccccc2F)c1,i,-8.8*,i,-10,1.8,i,100*,i
O=C(N/N=C/c1c[nH]c2ccccc12)c1ccn(Cc2ccc(Cl)cc2)n1,i,-11*,i,-16,0.97,i,98*,0.15*
O=C(N/N=C\c1c(O)ccc2ccccc12)c1ccc(O)cc1,i,i,i,-9,-0.08,i,·,·
OC1CCN(c2c3c(nc4cc(-c5ccc(Cl)cc5)nn24)CCC3)CC1,i,i,i,-4,0.05,i,·,·
CCNC(=S)Nc1ccc2c(c1)oc1ccccc12,i,i,i,-7,0.65,i,·,·
Cc1cccc(NC(=O)CSc2nc3ccccc3nc2N2CCCC2)c1,i,i,i,-10,-1.8,i,·,·
CC1CN(c2nc3ccccc3nc2SCC(=O)Nc2ccc(F)cc2)CC(C)O1 (stereo not given),i,-8.7*,i,-15,2.4,i,106*,0.14*
Cc1ccc(C)c(-c2cc(C(=O)Nc3cccnc3)c3ccccc3n2)c1,i,-12*,-8*,-9,-0.5,6*,125*,0.12*
O=C(Cn1cnc2c(OCc3ccccc3)ncnc21)N[C@H](CO)Cc1cc2ccccc2[nH]1,·,i,·,·,·,·,·,·
CCOc1ccccc1/C=N/N1CCN(Cc2ccccc2)CC1,i,-11*,i,-6,-0.79,i,83*,i
Cc1ccccc1NC(=O)Cc1nnc(SCC(=O)NC2=NCCS2)n1C,i,i,i,-12,-0.41,i,·,·
O=C(Nc1ccccc1Cl)N1CCCN(c2nc(-c3ccccc3)ns2)CC1,i,-12*,-7*,-11,-0.06,i,112*,i
C/C(=N\Nc1nc(N2CCCCC2)nc(N2CCOCC2)n1)c1ccccc1O,i,-9.1*,i,-9,0,i,104*,i
Cc1ccc(C2Nc3ccc4ccccc4c3C3=C2C(=O)CC(C)(C)C3)o1 (stereo not given),i,-9*,i,-9,-0.75,i,105*,i
CCOC(=O)N1CCN(c2nc3ccc(C(=O)c4ccccc4)cc3n3cnnc23)CC1,i,-11*,i,-10,1.3,i,83*,i
CCN(C(=O)COn1nnc2ccc(S(=O)(=O)N(C)C)cc21)C1CCS(=O)(=O)C1 (stereo not given),·,i,·,·,·,·,·,·
O=C(NCC(=O)N(c1cccc(F)c1)C(C(=O)NC1CCCC1)c1cccnc1)c1ccco1 (stereo not given),i,i,i,-3,-0.51,i,·,·
Cc1ccc(S(=O)(=O)N(C)C)cc1NC(=O)COC(=O)c1c(-c2ccccc2)noc1C,i,-9*,i,-14,0.16,i,91*,i
CCc1cc(CNC(=O)c2cc(COc3ccc(C)nc3)on2)on1,i,-9.4*,i,-6,1.1,i,0,i
Cc1ccccc1C(=O)Nc1nc(-c2cccnc2)cs1,i,i,i,-8,-0.82,i,·,·
CCCN1C(=S)c2ccccc2C1c1ccccc1 (stereo not given),i,-11*,i,-10,-3.7,i,121*,0.15*
Cc1onc(-c2ccccc2)c1C(=O)OCC(=O)N(C)c1ccccc1,·,i,·,·,·,·,·,·
CCc1ccc(CCC(=O)Nc2ccc(Cl)cc2)o1,i,i,i,-2,0.56,i,·,·
SMILES,KCNQ1 act,KCNK3 inh,KCNK9 block,hERG rescue,Kir21 block,KCNQ1 inh,KCNK3 inh conf,KCNK3 noninduced
Cc1nn(-c2ccccc2)c(C)c1/C=N/NC(=O)c1cc(-c2ccc(Cl)s2)[nH]n1,i,-12*,i,-27,-0.08,i,131*,i
CCCC(c1nnnn1Cc1cccs1)N1CCN(c2nc3ccccc3s2)CC1 (stereo not given),i,-8.9*,-8.1*,-2,0.63,i,104*,i
CC(C)(C)c1ccc(/C=C/C(=O)N2CCCCC2)cc1,i,-8.9*,i,2,-0.2,i,108*,i
O=C(CSCc1ccc(Br)cc1)Nc1ccc(S(=O)(=O)N2CCOCC2)cc1,i,i,i,-8,-0.06,i,·,·
CCN(CC)CC(=O)Nc1sc(C)cc1C(=O)c1ccccc1,i,i,i,-6,-0.89,i,·,·
Nc1ccc(C2(c3ccc(N)cc3)OC(=O)c3ccccc32)cc1,i,i,i,-4,0.24,i,·,·
CCN1CCSc2ccc(C(=O)NCc3ccccc3Br)cc21,i,-9.7*,i,-15,4.6,i,104*,0.15*
CCOc1ccc(NC(=S)N(CCc2c(C)[nH]c3ccc(C)cc23)Cc2cccnc2)cc1,i,-9.9*,i,-8,0.1,i,92*,0.14*
CCCCN(C(=O)c1cc2ccccc2o1)c1c(N)n(CCCC)c(=O)[nH]c1=O,·,i,·,·,·,·,·,·
Cc1ccccc1-c1nc(CS(=O)(=O)CC(=O)N2CCCCC2)c(C)o1,i,i,i,-7,0,i,·,·
CCc1ccc(-c2cc(C)no2)cc1S(=O)(=O)NCc1ccccc1OC,i,-11*,i,-10,0.84,i,98*,i
O=C(NCCC(=O)N1CCN(c2ccccn2)CC1)c1ccc(Br)cc1,i,i,i,-11,0.43,i,·,·
O=C(Nc1ccc2nc(-c3cccs3)[nH]c2c1)c1ccco1,i,-10*,i,-10,1.7,i,81*,i
CCN(CC)S(=O)(=O)c1cc(NC(=S)NC(=O)C2CCCC2)ccc1C,·,-16*,·,·,·,·,101*,i

# Screening results as filed in PubChem BioAssay.
